According to ChEMBL document CHEMBL3860061, “A Novel Parkinson's Disease Drug Candidate with Potent Anti-neuroinflammatory Effects through the Src Signaling Pathway” (J Med Chem, 2016):
Calls of active or inactive are those of the source. The calls are words filed in the database; no cut-off is given here.

Legend:
[1] = molecular target: Proto-oncogene tyrosine-protein kinase Src (Rattus norvegicus) (UniProt Q9WUD9); assay: Inhibition of Src in Sprague-Dawley rat primary mixed mesecephalic neuron/glial cells assessed as suppression of LPS-induced IL-1beta expression at 10 uM preincubated for 1 hr followed by LPS challenge measured after 5 hrs by ELISA
Sequence of Proto-oncogene tyrosine-protein kinase Src (Rattus norvegicus) (Q9WUD9 2-536 limits assumed): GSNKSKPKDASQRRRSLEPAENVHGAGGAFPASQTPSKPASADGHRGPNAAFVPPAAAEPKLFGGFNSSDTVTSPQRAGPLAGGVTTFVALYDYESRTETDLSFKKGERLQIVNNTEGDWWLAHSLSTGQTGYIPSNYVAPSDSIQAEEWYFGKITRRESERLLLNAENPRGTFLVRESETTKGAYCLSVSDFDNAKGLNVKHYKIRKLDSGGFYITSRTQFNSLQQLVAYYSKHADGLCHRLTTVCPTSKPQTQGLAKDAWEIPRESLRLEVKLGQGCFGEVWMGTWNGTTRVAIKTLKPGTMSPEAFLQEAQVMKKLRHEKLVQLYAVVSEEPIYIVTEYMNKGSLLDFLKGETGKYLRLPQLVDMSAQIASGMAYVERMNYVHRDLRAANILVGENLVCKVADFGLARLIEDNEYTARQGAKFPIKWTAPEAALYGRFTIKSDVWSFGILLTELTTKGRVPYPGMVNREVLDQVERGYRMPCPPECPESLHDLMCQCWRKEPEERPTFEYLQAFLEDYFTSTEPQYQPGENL
Method in brief: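 Mixed mesencephalic neuron/glia cultures from E14 Sprague-Dawley rats, used at 7 days. Agent at 10 µM added 1 h before LPS 100 ng/mL; IL-1β and TNF-α in medium measured by ELISA after 5 h, n = 6.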

[2] = Drug uptake in ICR mouse plasma at 50 mg/kg, ig after 5 mins by LC/MS/MS analysis; type: ADME, organism-based; details: in vivo, po
[3] = molecular target: Voltage-gated inwardly rectifying potassium channel KCNH2 (Homo sapiens, UniProt Q12809); assay: Inhibition of human ERG by whole cell voltage clamp assay
Sequence of Voltage-gated inwardly rectifying potassium channel KCNH2 (Q12809 whole entry): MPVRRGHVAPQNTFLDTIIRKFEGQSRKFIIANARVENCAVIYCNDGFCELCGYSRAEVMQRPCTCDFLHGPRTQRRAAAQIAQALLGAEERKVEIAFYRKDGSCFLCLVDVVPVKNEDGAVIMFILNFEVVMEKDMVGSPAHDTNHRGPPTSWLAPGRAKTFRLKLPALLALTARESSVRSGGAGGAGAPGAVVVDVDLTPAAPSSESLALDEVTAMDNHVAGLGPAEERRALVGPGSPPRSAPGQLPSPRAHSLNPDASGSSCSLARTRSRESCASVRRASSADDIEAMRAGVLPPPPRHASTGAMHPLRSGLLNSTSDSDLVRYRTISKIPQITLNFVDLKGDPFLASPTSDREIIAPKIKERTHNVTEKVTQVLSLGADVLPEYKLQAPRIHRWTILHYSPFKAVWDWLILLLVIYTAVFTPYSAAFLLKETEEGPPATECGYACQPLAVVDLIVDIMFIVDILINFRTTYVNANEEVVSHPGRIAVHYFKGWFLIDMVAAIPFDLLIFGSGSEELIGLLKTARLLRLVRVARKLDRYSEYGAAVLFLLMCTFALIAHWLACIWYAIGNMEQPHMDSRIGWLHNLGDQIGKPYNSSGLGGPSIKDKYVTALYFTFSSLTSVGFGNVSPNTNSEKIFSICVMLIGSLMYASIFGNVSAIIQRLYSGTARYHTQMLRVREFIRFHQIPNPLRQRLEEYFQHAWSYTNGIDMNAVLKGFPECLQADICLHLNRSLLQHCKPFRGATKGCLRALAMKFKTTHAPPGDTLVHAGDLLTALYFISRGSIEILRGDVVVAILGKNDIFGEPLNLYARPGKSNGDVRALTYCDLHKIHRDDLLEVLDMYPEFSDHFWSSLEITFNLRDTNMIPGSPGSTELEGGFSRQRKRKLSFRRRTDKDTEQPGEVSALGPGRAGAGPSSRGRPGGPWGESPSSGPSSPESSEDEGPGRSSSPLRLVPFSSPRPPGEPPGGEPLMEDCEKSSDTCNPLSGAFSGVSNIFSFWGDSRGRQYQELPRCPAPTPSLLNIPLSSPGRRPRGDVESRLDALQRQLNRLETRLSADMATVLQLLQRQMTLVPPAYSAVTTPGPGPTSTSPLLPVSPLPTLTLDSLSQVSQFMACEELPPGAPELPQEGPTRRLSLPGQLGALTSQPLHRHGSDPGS
Method in brief: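 Whole-cell voltage clamp. Internal solution: KCl 130 mM, MgCl2 1 mM, EGTA 5 mM, ATP-Mg 5 mM, HEPES 10 mM, pH 7.2. Bath: NaCl 137, CaCl2 1.8, KCl 4, MgCl2 1, glucose 5, HEPES 10 mM, pH 7.4. From a holding potential of −70 mV, 2-s steps to 50 mV in 10 mV increments every 15 s; tail current recorded on a 2-s step from +50 to −40 mV.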

[4] = tested on: Mus musculus; assay: Neuroprotective activity in MPTP/probenecid-induced chronic C57/BL mouse Parkinson's disease model assessed as improvement in motor behavior at 5 to 20 mg/kg dosed once daily for 7 weeks post 10 doses of MPTP/probenecid for 5 weeks measured after last MPTP/probenecid dose by rotarod test; type: functional, organism-based
Method in brief: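 Chronic MPTP/probenecid model (10 doses over 5 weeks), then agent (5–20 mg/kg) or L-DOPA 20 mg/kg daily for 7 weeks. Rotarod at 14 rpm, up to 120 s, fall latency from three trials 1 h apart. Pole test: gauze-wrapped 50 cm pole, descent scored 1–5, two trials 1 h apart after pre-training. n = 15.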

[5] = tested on: Mus musculus; assay: Antineuro-inflammatrory activity in MPTP/probenecid-induced chronic C57/BL mouse Parkinson's disease model assessed as decrease in TNF-alpha level in midbrain at 10 to 20 mg/kg dosed once daily for 7 weeks post 10 doses of MPTP/probenecid for 5 weeks measured after last MPTP/probenecid dose by ELISA; type: functional, organism-based
Method in brief: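 Male C57/BL mice (22–25 g) received 10 doses of MPTP hydrochloride (25 mg/kg in saline, s.c.) plus probenecid (250 mg/kg in DMSO, i.p.) over 5 weeks. Only mice failing the rotarod afterwards were randomised to agent (5, 10, 20 mg/kg) or L-DOPA 20 mg/kg in 0.5% CMC-Na, once daily for 7 weeks. Midbrain lysate in non-denaturing buffer with protease inhibitor; IL-1β or TNF-α by ELISA, n = 6.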

[6] = tested on: Mus musculus; assay: Neuroprotective activity in alpha-syn A53T transgenic B6C3H mouse assessed as improvement in motor behavior at 5 to 20 mg/kg dosed once daily for 12 consecutive weeks by pole test; type: functional, organism-based
[7] = tested on: Mus musculus; assay: Increase in dopamine levels in alpha-syn A53T transgenic B6C3H mouse striatum at 10 to 20 mg/kg dosed once daily for 12 consecutive weeks by HPLC analysis; type: functional, organism-based
Method in brief: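 α-syn A53T transgenic B6;C3H mice, dosed from 4 months of age once daily for 12 weeks with agent (5–20 mg/kg) or L-DOPA 20 mg/kg in 0.5% CMC-Na. Striatum sonicated in 0.6 N perchloric acid, phosphate/citrate/EDTA solution added, centrifuged; dopamine by HPLC, n = 8.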

[8] = tested on: Mus musculus; assay: Antineuro-inflammatrory activity in alpha-syn A53T transgenic B6C3H mouse assessed as decrease in IL-1beta level in midbrain at 10 to 20 mg/kg dosed once daily for 12 consecutive weeks by ELISA; type: functional, organism-based
Method in brief: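 Male B6;C3H mice expressing mutant α-syn (A53T), from 4 months old, given agent (5, 10, 20 mg/kg) or L-DOPA 20 mg/kg in 0.5% CMC-Na once daily for 12 weeks. Wild-type controls received vehicle. Midbrain homogenised in non-denaturing lysis buffer with protease inhibitor; IL-1β or TNF-α measured by ELISA, n = 6, mean ± SD.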

[9] = tested on: Mus musculus; assay: In vivo inhibition of Src in MPTP/probenecid-induced chronic C57/BL mouse Parkinson's disease model assessed as effect on PTEN expression level in midbrain at 5 to 20 mg/kg dosed once daily for 7 weeks post 10 doses of MPTP/probenecid for 5 weeks by iTRAQ-labelled 2D-LC/MS/MS analysis; type: functional, organism-based
[10] = molecular target: Proto-oncogene tyrosine-protein kinase Src (Rattus norvegicus) (UniProt Q9WUD9); assay: Inhibition of Src in Sprague-Dawley rat primary microglia cells assessed as suppression of LPS-stimulated PTEN phosphorylation at Tyr-240 residue at 10 uM preincubated for 1 hr followed by LPS challenge measured after 3 hrs by Western blot analysis
Method in brief: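 Primary microglia from 1-day-old Sprague-Dawley rat brains, grown to confluence 12–14 days, shaken off astroglia (>98% pure). Agent at 10 µM added 1 h before LPS 100 ng/mL. Phosphorylated Src, Akt and PTEN measured 3 h later by Western blot, n = 4.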

[11] = tested on: Mus musculus; assay: In vivo inhibition of Src in MPTP/probenecid-induced chronic C57/BL mouse Parkinson's disease model assessed as effect on Akt expression level in midbrain at 5 to 20 mg/kg […] once in a day for 7 weeks post 10 doses of MPTP for 5 weeks by Western blot analysis; type: functional, organism-based
[12] = tested on: Mus musculus; assay: In vivo inhibition of Src in MPTP/probenecid-induced chronic C57/BL mouse Parkinson's disease model assessed as effect on NOS1 expression level in midbrain at 5 to 20 mg/kg co-administered with L-DOPA once in a day for 7 weeks post 10 doses of MPTP for 5 weeks by Western blot analysis; type: functional, organism-based
[13] = tested on: Mus musculus; assay: Effect on ROCK1 protein expression level in midbrain of MPTP/probenecid-induced chronic C57/BL mouse Parkinson's disease model at 5 to 20 mg/kg dosed once daily for 7 weeks post 10 doses of MPTP/probenecid for 5 weeks by Western blot analysis; type: functional, organism-based
[14] = tested on: Mus musculus; assay: Effect on Src protein expression level in midbrain of MPTP/probenecid-induced chronic C57/BL mouse Parkinson's disease model at 5 to 20 mg/kg dosed once daily for 7 weeks post 10 doses of MPTP/probenecid for 5 weeks by Western blot analysis; type: functional, organism-based

For `COc1cc(OC)c(CN[C@@H](CO)C(=O)O)c(OC)c1`, which inhibition [1] is on record?
Its inhibition is “Active”.

And the Drug uptake [2]?
The Drug uptake was “Active”.

And the “inhibition (INH)” value [3]?
The value was “Active”.

What about the Activity [4] of the same compound?
The Activity was “Active”.

What about the Activity [5] of the same compound?
Its Activity is “Active”.

What about the Activity [6] of the same compound?
The Activity was “Active”.

What about the Activity [7] of the same compound?
Its Activity is “Active”.

And the Activity [8]?
The Activity was “Active”.

What about the inhibition [9] of the same compound?
The inhibition was “Active”.

What about the inhibition [10] of the same compound?
The inhibition was “Active”.

And the inhibition [11]?
The inhibition was “Active”.

What about the inhibition [12] of the same compound?
The inhibition was “Active”.

And the Activity [13]?
The Activity was “Active”.

What about the Activity [14] of the same compound?
The Activity was “Active”.
